ChEMBL document CHEMBL1143246, “Design and synthesis of bicyclic pyrimidinones as potent and orally bioavailable HIV-1 integrase inhibitors” (J Med Chem, 2008)
Values belong to the compound of their own block, whether it stands above or below them.

Columns and labels:
[1] = tested on: Human immunodeficiency virus 1; test: Antiviral activity against HIV1 in human MT4 cell assessed as inhibition of virus spread in presence of 10% fetal bovine serum; type: functional; settings: Human immunodeficiency virus 1, MT4; read-out: CIC95
Outline: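 Spread of HIV-1 infection in MT-4 human T-lymphoid cell culture with 10% fetal bovine serum; CIC95 is the concentration inhibiting spread by ≥95%; mean of at least three independent experiments.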

[2] = tested on: Human immunodeficiency virus 1; test: Antiviral activity against HIV1 in human MT4 cell assessed as inhibition of virus spread in presence of 50% normal human serum; type: functional; settings: Human immunodeficiency virus 1, MT4; read-out: CIC95
Outline: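 Spread of HIV-1 infection in MT-4 human T-lymphoid cell culture with 50% normal human serum; CIC95 is the concentration inhibiting spread by ≥95%; mean of at least three independent experiments.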

[3] = Protein binding in rat plasma; type: ADME, cell-free; settings: read-out: PPB (converted)
Outline: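 Plasma protein binding was measured by ultrafiltration after a 1 h incubation of compound in plasma at 37 °C.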

[4] = Protein binding in dog plasma; type: ADME, cell-free, Canis lupus familiaris; settings: read-out: PPB (converted)
Outline: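 Plasma protein binding measured by ultrafiltration after incubation at 37 °C for 1 h.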

Liver microsomes [5] = test: Metabolic stability in rat liver microsomes in presence of NADPH and UDPGA; type: ADME, Microsome
Outline: (§1)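 Multiple time points over 1 h: compound 1 µM with liver microsomes 1 mg/mL, in the presence of both UDPGA and NADPH; degradation followed by LC/MS/MS.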

Liver = test: Metabolic stability in dog liver microsomes in presence of NADPH and UDPGA; type: ADME, Canis lupus familiaris, Microsome; outline: as §1
Canis familiaris [6] = test: Oral bioavailability in dog at 2 mg/kg; type: ADME, organism-based, Canis lupus familiaris; settings: in vivo
Outline: (§2)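 In vivo PK: iv dosing in DMSO/PEG400/H₂O mixtures, oral dosing as methylcellulose suspension. Half-life was taken after iv dosing; AUC and Cmax after po dosing.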

[7] = Oral bioavailability in rat at 10 mg/kg; type: ADME, organism-based; settings: in vivo; outline: as §2
[8] = Oral bioavailability in rhesus monkey at 10 mg/kg; type: ADME, organism-based, Macaca mulatta; settings: in vivo
[9] = Plasma clearance in rat at 3 mg/kg, iv or 10 mg/kg, po; type: ADME, organism-based
[10] = Plasma clearance in rhesus monkey at 2 mg/kg, iv or 10 mg/kg, po; type: ADME, organism-based, Macaca mulatta
Outline: (§3)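 Rhesus dosed 2 mg/kg iv in DMSO; oral arm 10 mg/kg as 0.5% methylcellulose suspension; plasma clearance and iv half-life.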

[11] = Half life in rat at 3 mg/kg, iv; type: ADME, organism-based; set-up: dose 3 mg/kg, route intravenous; settings: in vivo; outline: as §2
[12] = Half life in dog at 1 mg/kg, iv; type: ADME, organism-based, Canis lupus familiaris; set-up: dose 1 mg/kg, route intravenous; settings: in vivo; outline: as §2
[13] = Half life in rhesus monkey at 2 mg/kg, iv; type: ADME, organism-based, Macaca mulatta; set-up: dose 2 mg/kg, route intravenous; settings: in vivo; outline: as §3
Canis familiaris [14] = test: AUC in dog at 2 mg/kg, po; type: ADME, organism-based, Canis lupus familiaris, Plasma; set-up: dose 2 mg/kg, route oral; settings: in vivo; outline: as §2
[15] = AUC in rhesus monkey at 10 mg/kg, po; type: ADME, organism-based, Macaca mulatta; set-up: dose 10 mg/kg, route oral; settings: plasma
[16] = Cmax in dog at 4 mg/kg, po; type: ADME, organism-based, Canis lupus familiaris; set-up: dose 4 mg/kg, route oral; settings: in vivo; outline: as §2
[17] = Cmax in dog at 2 mg/kg, po; type: ADME, organism-based, Canis lupus familiaris; set-up: dose 2 mg/kg, route oral; settings: in vivo; outline: as §2
[18] = Cmax in rhesus monkey at 10 mg/kg, po; type: ADME, organism-based, Macaca mulatta; set-up: dose 10 mg/kg, route oral; settings: in vivo
[19] = Volume of distribution at steady state in rat at 3 mg/kg, iv or 10 mg/kg, po; type: ADME, organism-based; settings: in vivo, read-out: Vdss
Outline: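 Rats received 3 mg/kg intravenously in DMSO/PEG400/H₂O (20%-60%-20%) and 10 mg/kg orally as a 1% methylcellulose suspension. Volume of distribution was derived from the plasma profiles.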

[20] = target: T1, DNA polymerase alpha catalytic subunit (Homo sapiens, UniProt P09884); test: Inhibition of human DNA polymerase alpha
T1 sequence (P09884 whole entry): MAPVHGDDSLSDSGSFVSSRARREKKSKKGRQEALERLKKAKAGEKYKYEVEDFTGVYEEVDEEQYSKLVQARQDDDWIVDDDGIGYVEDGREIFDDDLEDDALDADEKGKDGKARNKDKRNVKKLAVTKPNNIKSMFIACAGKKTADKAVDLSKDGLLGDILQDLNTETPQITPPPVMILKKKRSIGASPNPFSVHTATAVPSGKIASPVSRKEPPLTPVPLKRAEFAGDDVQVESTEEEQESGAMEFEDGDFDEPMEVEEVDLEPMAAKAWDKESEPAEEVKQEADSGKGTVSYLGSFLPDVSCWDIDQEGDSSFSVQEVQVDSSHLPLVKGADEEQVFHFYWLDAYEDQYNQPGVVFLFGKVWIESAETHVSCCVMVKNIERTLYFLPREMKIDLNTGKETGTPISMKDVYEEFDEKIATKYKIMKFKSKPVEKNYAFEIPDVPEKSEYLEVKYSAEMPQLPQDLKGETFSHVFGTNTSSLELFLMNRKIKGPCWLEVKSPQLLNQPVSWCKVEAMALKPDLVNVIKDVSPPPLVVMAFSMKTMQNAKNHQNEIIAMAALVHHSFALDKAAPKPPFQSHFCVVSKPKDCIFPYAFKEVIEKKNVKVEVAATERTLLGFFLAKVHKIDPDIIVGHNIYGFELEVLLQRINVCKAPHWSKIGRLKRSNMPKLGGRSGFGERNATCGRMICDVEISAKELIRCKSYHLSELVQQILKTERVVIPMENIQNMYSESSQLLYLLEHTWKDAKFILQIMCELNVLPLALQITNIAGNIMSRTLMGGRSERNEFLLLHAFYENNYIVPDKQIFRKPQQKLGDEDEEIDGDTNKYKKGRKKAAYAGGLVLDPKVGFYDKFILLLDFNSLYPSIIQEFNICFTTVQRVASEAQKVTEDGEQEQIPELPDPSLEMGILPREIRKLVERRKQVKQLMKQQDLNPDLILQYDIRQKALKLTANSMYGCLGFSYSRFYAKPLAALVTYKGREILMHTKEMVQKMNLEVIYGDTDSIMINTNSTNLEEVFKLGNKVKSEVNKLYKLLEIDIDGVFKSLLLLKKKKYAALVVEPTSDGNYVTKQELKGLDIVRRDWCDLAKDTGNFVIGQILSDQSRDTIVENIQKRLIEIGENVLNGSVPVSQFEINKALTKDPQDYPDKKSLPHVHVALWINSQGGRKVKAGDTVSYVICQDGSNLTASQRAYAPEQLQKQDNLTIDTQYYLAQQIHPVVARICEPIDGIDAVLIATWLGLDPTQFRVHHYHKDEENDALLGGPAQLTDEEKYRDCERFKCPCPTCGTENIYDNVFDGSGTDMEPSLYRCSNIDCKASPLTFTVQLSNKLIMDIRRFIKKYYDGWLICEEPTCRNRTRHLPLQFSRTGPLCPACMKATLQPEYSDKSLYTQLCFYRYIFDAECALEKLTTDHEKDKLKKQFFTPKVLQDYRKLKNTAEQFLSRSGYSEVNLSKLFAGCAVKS

DNA polymerase beta = DNA polymerase beta (Homo sapiens, UniProt P06746); test: Inhibition of human DNA polymerase beta
[21] = Inhibition of human DNA polymerase gamma
[22] = Inhibition of HIV-RNase-H; set-up: species or system Human immunodeficiency virus
[23] = target: Voltage-gated inwardly rectifying potassium channel KCNH2 (Homo sapiens, UniProt Q12809); test: Inhibition of human ERG
Voltage-gated inwardly rectifying potassium channel KCNH2, sequence (Q12809 whole entry): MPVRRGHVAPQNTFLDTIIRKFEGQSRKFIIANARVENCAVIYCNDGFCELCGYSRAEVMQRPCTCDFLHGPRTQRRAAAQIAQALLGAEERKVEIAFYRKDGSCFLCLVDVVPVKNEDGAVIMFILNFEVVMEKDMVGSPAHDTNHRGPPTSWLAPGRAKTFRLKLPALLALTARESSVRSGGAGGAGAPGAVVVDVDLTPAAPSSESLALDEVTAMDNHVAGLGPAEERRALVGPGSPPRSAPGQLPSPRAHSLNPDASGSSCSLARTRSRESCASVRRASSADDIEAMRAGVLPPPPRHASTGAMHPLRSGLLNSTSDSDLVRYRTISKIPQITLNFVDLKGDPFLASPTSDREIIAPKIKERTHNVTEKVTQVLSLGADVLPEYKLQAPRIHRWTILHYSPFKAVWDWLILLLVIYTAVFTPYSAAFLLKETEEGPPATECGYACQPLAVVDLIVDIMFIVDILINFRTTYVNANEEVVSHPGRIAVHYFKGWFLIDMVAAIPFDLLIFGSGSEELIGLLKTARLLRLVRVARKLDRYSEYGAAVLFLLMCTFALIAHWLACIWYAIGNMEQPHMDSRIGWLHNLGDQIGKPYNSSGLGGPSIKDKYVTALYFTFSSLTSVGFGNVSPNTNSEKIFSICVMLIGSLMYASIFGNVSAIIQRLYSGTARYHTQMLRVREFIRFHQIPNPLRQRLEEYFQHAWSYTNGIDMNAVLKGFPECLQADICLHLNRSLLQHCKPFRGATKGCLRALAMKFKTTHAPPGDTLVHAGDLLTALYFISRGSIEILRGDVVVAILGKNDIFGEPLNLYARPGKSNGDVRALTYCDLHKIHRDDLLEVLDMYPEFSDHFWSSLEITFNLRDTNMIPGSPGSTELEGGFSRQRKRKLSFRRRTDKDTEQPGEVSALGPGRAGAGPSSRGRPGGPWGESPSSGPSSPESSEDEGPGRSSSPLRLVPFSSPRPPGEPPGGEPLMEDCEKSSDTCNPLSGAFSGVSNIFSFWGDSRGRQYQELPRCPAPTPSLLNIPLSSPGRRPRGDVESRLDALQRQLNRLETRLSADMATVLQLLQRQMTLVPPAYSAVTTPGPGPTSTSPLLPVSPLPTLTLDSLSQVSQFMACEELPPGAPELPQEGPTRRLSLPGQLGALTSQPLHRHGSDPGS

Cytochrome P450 2C19 = Cytochrome P450 2C19 (Homo sapiens, UniProt P33261); test: Inhibition of CYP2C19; type: ADME
Cytochrome P450 2C19, sequence (P33261 whole entry): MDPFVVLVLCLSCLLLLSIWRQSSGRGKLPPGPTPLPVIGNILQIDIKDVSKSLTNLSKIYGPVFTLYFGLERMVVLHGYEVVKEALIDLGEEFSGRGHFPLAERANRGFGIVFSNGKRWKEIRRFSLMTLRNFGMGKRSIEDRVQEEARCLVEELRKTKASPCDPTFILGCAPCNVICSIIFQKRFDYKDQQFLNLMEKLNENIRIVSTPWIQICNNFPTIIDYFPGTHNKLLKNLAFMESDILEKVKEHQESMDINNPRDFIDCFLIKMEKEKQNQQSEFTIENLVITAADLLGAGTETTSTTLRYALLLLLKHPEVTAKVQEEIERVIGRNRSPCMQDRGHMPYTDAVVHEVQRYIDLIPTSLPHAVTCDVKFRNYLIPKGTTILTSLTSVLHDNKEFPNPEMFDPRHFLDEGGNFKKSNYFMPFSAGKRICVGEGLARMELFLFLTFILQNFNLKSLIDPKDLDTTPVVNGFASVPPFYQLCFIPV

Cytochrome P450 2C9 = Cytochrome P450 2C9 (Homo sapiens, UniProt P11712); test: Inhibition of CYP2C9; type: ADME
Cytochrome P450 2C9, sequence (P11712 whole entry): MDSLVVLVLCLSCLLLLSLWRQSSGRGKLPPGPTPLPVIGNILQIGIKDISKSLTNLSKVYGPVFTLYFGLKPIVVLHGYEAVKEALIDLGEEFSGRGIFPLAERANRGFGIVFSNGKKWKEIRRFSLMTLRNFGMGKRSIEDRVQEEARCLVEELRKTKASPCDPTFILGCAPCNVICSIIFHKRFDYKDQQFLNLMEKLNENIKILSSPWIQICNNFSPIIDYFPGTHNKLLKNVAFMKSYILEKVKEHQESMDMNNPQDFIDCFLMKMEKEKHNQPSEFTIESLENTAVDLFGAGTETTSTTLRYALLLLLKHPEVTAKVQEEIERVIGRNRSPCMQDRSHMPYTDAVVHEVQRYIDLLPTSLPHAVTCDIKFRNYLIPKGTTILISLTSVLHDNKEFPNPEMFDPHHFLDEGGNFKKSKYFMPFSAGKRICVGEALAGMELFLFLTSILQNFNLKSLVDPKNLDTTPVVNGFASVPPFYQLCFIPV

Cytochrome P450 2D6 = Cytochrome P450 2D6 (Homo sapiens, UniProt P10635); test: Inhibition of CYP2D6; type: ADME
Cytochrome P450 2D6, sequence (P10635 whole entry): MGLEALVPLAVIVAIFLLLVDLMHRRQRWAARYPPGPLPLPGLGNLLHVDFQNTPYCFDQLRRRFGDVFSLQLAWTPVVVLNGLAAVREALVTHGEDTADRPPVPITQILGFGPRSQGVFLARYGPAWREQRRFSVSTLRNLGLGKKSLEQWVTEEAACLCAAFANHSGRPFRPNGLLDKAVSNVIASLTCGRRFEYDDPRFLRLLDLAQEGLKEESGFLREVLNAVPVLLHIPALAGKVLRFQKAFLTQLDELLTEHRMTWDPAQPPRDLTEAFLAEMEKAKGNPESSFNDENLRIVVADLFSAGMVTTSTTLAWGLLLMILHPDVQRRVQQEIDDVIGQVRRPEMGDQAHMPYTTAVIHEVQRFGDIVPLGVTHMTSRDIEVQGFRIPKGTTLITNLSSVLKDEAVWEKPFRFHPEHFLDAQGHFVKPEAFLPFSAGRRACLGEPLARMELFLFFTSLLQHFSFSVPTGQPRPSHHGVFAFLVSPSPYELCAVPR

Cytochrome P450 3A4 = Cytochrome P450 3A4 (Homo sapiens, UniProt P08684); test: Inhibition of CYP3A4; type: ADME
Cytochrome P450 3A4, sequence (P08684 whole entry): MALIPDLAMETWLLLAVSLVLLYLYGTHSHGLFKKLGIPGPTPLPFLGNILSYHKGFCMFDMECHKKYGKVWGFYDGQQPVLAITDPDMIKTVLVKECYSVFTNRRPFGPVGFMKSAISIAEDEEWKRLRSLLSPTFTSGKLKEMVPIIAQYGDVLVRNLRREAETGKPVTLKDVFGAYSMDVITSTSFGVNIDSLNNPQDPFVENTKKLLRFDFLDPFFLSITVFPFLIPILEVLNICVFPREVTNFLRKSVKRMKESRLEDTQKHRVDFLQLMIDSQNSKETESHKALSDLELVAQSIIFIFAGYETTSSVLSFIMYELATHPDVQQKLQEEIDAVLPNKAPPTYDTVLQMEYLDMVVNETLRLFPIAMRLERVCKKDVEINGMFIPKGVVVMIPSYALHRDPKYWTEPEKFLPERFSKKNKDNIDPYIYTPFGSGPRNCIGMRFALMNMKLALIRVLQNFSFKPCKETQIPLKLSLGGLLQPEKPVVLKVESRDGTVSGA

Liver microsomes [24] = test: Metabolic stability in human liver microsomes in presence of NADPH and UDPGA; type: ADME, Microsome; outline: as §1
[25] = Inhibition of recombinant HIV1 integrase strand transfer activity
[26] = AUC in rat at 10 mg/kg, po; settings: plasma
Homo sapiens = species: Homo sapiens; test: Protein binding in human plasma; settings: read-out: PPB (converted)
[27] = Volume of distribution at steady state in dog at 1 mg/kg, iv or 2 mg/kg, po; settings: in vivo, read-out: Vdss
[28] = Volume of distribution at steady state in rhesus monkey at 2 mg/kg, iv or 10 mg/kg, po; settings: in vivo, read-out: Vdss
[29] = Oral bioavailability in rat at 3 mg/kg; type: ADME, organism-based; settings: in vivo; outline: as §2
[30] = Plasma clearance in rat at 3 mg/kg, po or 3 mg/kg, iv; type: ADME, organism-based; outline: as §2
[31] = Oral bioavailability in dog at 4 mg/kg; type: ADME, organism-based, Canis lupus familiaris; settings: in vivo; outline: as §2
[32] = Plasma clearance in dog at 1 mg/kg, iv or 4 mg/kg, po; type: ADME, organism-based, Canis lupus familiaris; outline: as §2
[33] = AUC in rat at 3 mg/kg, po; type: ADME, organism-based; set-up: dose 3 mg/kg, route oral; settings: plasma; outline: as §2
[34] = AUC in rat at 10 mg/kg, po; type: ADME, organism-based; set-up: dose 10 mg/kg, route oral; settings: plasma; outline: as §2
[35] = Cmax in rat at 3 mg/kg, po; type: ADME, organism-based; set-up: dose 3 mg/kg, route oral; settings: in vivo; outline: as §2
[36] = Cmax in rat at 10 mg/kg, po; type: ADME, organism-based; set-up: dose 10 mg/kg, route oral; settings: in vivo; outline: as §2
[37] = Volume of distribution at steady state in rat at 3 mg/kg, iv or 3 mg/kg, po; type: ADME, organism-based; settings: in vivo, read-out: Vdss
[38] = Volume of distribution at steady state in dog at 1 mg/kg, iv or 4 mg/kg, po; type: ADME, organism-based, Canis lupus familiaris; settings: in vivo, read-out: Vdss
Outline: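 Dogs received 1 mg/kg intravenously in DMSO/PEG400/H₂O (20%-40%-40%) and 4 mg/kg orally as a 1% methylcellulose suspension. Volume of distribution was derived from the plasma concentration data.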

fraction unbound [3]: 0.06
fraction unbound [4]: 0.24
Stability (Liver microsomes [5]): 11 µL/min/mg
Stability (Liver): 4 µL/min/mg
F (Canis familiaris [6]): 61%
bioavailability [7]: 64%
bioavailability [8]: 31%
clearance [9]: 7 mL/min/kg
clearance [10]: 8 mL/min/kg
half-life [11]: 7.4 h
half-life [12]: 2.1 h
half-life [13]: 2.6 h
AUC (Canis familiaris [14]): 31 µM·h
AUC [15]: 14 µM·h
Cmax [16]: 27 µM
Cmax [17]: 25 µM
Cmax [18]: 10 µM
Vd [19]: 0.7 L/kg
IC50 [20]: > 10000 nM
IC50 (DNA polymerase beta): > 10000 nM
IC50 [21]: > 10000 nM
IC50 [22]: > 50000 nM
IC50 (Cytochrome P450 2C19): > 100000 nM
IC50 (Cytochrome P450 2C9): 75000 nM
IC50 (Cytochrome P450 2D6): > 100000 nM
IC50 (Cytochrome P450 3A4): > 100000 nM
Stability (Liver microsomes [24]): 3 µL/min/mg
IC50 [25]: 12 nM
AUC [26]: 37 µM·h
fraction unbound (Homo sapiens): 0.19
Vd [27]: 0.9 L/kg
Vd [28]: 0.7 L/kg
Structure (SMILES): CN(C)C(=O)C(=O)N(C)[C@H]1CCCCn2c1nc(C(=O)NCc1ccc(F)cc1)c(O)c2=O
IC95 [1]: 10 nM
IC95 [2]: 13 nM
IC50 [23]: > 10000 nM

fraction unbound [3]: 0.16
fraction unbound [4]: 0.34
bioavailability [29]: 47%
clearance [30]: 11 mL/min/kg
bioavailability [31]: 39%
clearance [32]: 15 mL/min/kg
half-life [11]: 14 h
half-life [12]: 1.7 h
AUC [33]: 2.5 µM·h
AUC [34]: 3.8 µM·h
Cmax [35]: 2 µM
Cmax [36]: 2.5 µM
Vd [37]: 3 L/kg
Vd [38]: 1.2 L/kg
IC50 [25]: 12 nM
fraction unbound (Homo sapiens): 0.37
Structure (SMILES): CN(C)C(=O)C(=O)N(C)[C@H]1CCCn2c1nc(C(=O)NCc1ccc(F)cc1)c(O)c2=O
IC95 [1]: 33 nM
IC95 [2]: 43 nM
